Screening results as filed in PubChem BioAssay.
Cav32 inh: blocks human Cav3.2 T-type calcium channel; 4% of 100,000 active; AID 449739; B-score at 10 µM; Cav3.2-expressing cells, Fluo-4 calcium fluorescence FDSS; hits give low values; O95180;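 active = single-dose well whose peak fluorescence ratio is a statistical outlier from its plate by either plate-standardised score or position-corrected B-score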
CYP2C9 inh: blocks human cytochrome P450 2C9; 20% of 96,000 active; inhibition, % at 5 µM; CYP2C9 Supersomes, luciferin-H conversion, luminescence; AID 777; P11712;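 active = blocking of liver enzyme CYP2C9 beyond about 50% at 5 µM, limit read from the data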
CYP2C9 activ: CYP2C9 (human) activation | P11712 | recombinant CYP2C9, luciferin-H conversion, luminescence; hits give high values; factor 1 = untreated enzyme, 0 = blocked | activation factor at 5 µM | 1.4% of 96,000 active | AID 1024;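 active = activation factor of 2 or more for CYP2C9 at a 5 µM dose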;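 also: 0 = sulfaphenazole-blocked wells and 1 = vehicle-only wells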
CYP2C19 act: increases human CYP2C19 enzyme activity | activation factor at 5 µM | recombinant CYP2C19, luciferin-H EGE luminescence; hits give high values; 0 = fully inhibited enzyme, 1 = untreated enzyme | P33261 | 96,000 tested, under 10 active;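 active = activation factor of at least 2 at 5 µM in the primary screen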;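 also: 0 = wells with 2.5 mM tranylcypromine and 1 = vehicle-only wells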
Rev-RRE block: disrupts HIV-1 Rev binding to RRE RNA; AID 704; inhibition, % at 8 µM; 0.79% of 97,000 active; P05866; Rev peptide-RRE RNA binding, FRET;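 active = inhibition above the screen-wide mean plus 3 SD, cut at about 35% in these data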;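 also: 0% = median DMSO wells and 100% = median Neomycin B control wells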
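Test system – labelled RRE RNA duplex and labelled Rev peptide · Signal – fluorescein-to-Cy5 FRET, 480 nm excitation · Evaluation – % inhibition of FRET ratio versus controls · Benchmarks – DMSO low control, neomycin B high control · Incubation – 5 min RNA-compound premix plus 15 min binding step, 25 °C · Medium – HEPES pH 7.5 salt buffer with EDTA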
CYP2C19 inhib: blocks human cytochrome P450 2C19; P33261; CYP2C19 Supersomes, luciferin-H EGE luminescence, 30 min; inhibition, % at 5 µM; 21% of 96,000 active; AID 778;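 active = CYP2C19 inhibition above a set limit at 5 µM in the primary screen, cut at about 50% in these data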;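 also: plate controls were negative control wells for no effect and 2.5 mM tranylcypromine positive control for full effect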
The depositor's hits bear a star; . = not tested or not shown. A selection: hits, their analogues and other compounds. The true share with any hit is near 27%.

SMILES	Cav32 inh	CYP2C9 inh	CYP2C9 activ	CYP2C19 act	Rev-RRE block	CYP2C19 inhib
Cc1cc(C)cc(N2CC34C=CC(O3)C(C(=O)OCC(=O)NCc3ccco3)C4C2=O)c1 (configuration not stated)	0.82	-1	1	0.9	1	11
CCOC(=O)c1c(C)[nH]c(C(=O)OCC(=O)N2c3ccccc3CC2C)c1C (configuration not stated)	-0.021	-4	1	1.1	8	-8
C=C(C)COc1ccc(-c2ncncc2Oc2ccc(OC)cc2)c(O)c1	-0.07	98*	0	0.1	3	92*
COc1ccc2c(-c3ccccc3)cc(N3CCOCC3)nc2c1	-0.19	24	0.8	1	3	-1
CCOC(=O)Cn1nc(-c2ccccc2)ccc1=O	0.99	6	0.9	0.8	3	19
CCSc1nc(O)c(C2OC(=O)c3c2ccc(OC)c3OC)c(=O)n1CC (configuration not stated)	0.14	18	0.8	0.8	11	15
CN(C)/C=N/c1nc2ccc3c(c2s1)CCCC3	-0.27	8	0.9	0.2	5	81*
COc1ccc(-c2nc(CNS(=O)(=O)c3cc(OC)ccc3OC)cs2)cc1	-3.2	72*	0.3	0.3	.	70*
CCCCOc1ccc(C(=O)N/C(=C\c2ccc(OC)cc2)C(=O)OCc2ccco2)cc1	-8.6*	65*	0.3	0.6	1	38
COc1c2c(c(C)c3c1C(=O)OC3)O[C@@]1(C)CC[C@@]3(O)C(C)(C)OC(=O)CC[C@]3(C)[C@H]1C2	0.29	.	.	.	.	.
CC1(C)CC(=O)C2=C(C1)Nc1cc3c(cc1C2c1ccc(F)cc1)OCO3 (configuration not stated)	0.64	23	0.8	0.9	4	12
Cc1cc(C(=O)Nc2ccccc2C(F)(F)F)no1	2.1	2	1	1.1	0	-6
CN(C1=NC(=O)C(CC(=O)Nc2ccc(Br)cc2)S1)c1ccc(O)cc1 (configuration not stated)	0.075	62*	0.4	0.9	8	10
Cn1cc(Cl)c(C(=O)Nc2cccc(Cl)c2Cl)n1	0.35	16	0.8	0.5	2	49
Cc1cc(C(C)(C)C)cc(S(=O)(=O)Nc2cccc(C(=O)O)c2)c1C	-0.66	-5	1.1	1.1	6	-8
CCn1cc(C(=O)NC(=S)Nc2cccc(O)c2)cn1	0.076	-68	1.7	0.4	-5	65*
CC(=O)N(CN1C(=O)c2ccccc2C1=O)c1cccc(C)c1	0.09	26	0.7	0	5	97*
Cc1ccc(/C=C(\C#N)C(=O)Nc2c(C)cccc2C)s1	-1.8	64*	0.4	0.9	19	13
Cc1c(Cl)c([N+](=O)[O-])nn1CC(=O)NC12CC3CC(CC(C3)C1)C2	-3.8*	24	0.8	0.2	9	79*
COCCn1nnnc1C(c1cccs1)N1CCN(c2cccc(C(F)(F)F)c2)CC1 (configuration not stated)	-5.4*	28	0.7	0.6	13	36
Cn1c(CSc2nc3ccccc3s2)nc2ccccc21	-4.7*	78*	0.2	0	13	98*
COCCNC(=O)NC1(C(F)(F)F)Oc2ccc(Cl)cc2O1 (configuration not stated)	1.4	10	0.9	0.7	3	25
CC1=C(C)C(=O)N(CCC(=O)O)C1=O	-0.37	-15	1.1	1.1	3	-13
O=C(Cn1ncc2c3ccccc3n(Cc3ccc(F)cc3)c2c1=O)N1CCN(c2ncccn2)CC1	-2.7	95*	0	0	-6	99*
COc1ccc(CCNC(=O)CN(c2ccc(C)cc2)S(=O)(=O)c2c(C)noc2C)cc1OC	0.19	40	0.6	0.1	6	92*
SMILES	Cav32 inh	CYP2C9 inh	CYP2C9 activ	CYP2C19 act	Rev-RRE block	CYP2C19 inhib
Cc1ccc(C(c2nnnn2C2CCCCC2)N(C)C2CCCCC2)cc1 (configuration not stated)	-3.2	-1	1	0.9	8	14
COc1cc(SC)ccc1C(=O)Nc1ccc2c(c1)CCN2S(C)(=O)=O	1.4	-60	1.6	0.6	3	35
O=C(Nc1ccccc1)C1=C[C@H](c2ccc(Br)cc2)C[C@H](OCc2ccc(CO)cc2)O1	-1.1	.	.	.	.	.
CCCn1c(NCc2c[nH]c3ccccc23)nc2ccccc21	-5.9*	32	0.7	0.3	-4	71*
COCCn1nnnc1C(c1ccc(C(F)(F)F)cc1)N1CCOCC1 (configuration not stated)	-0.89	13	0.9	0.7	6	27
Cc1oc(-c2ccc(Cl)cc2)nc1CN1CCCC(C(=O)NCCCN2CCCC2=O)C1 (configuration not stated)	.	23	0.8	0.8	-4	22
